Measured values: article PMC2880883 (Biochemical pharmacology, 2010)
“Also recorded” adds a separate entry of the source. Where two headings read alike, the source gives them in different places.

Tests used:
[1] = tested on: non-transfected HL-1 cells; assay: LDH assay, protection from H2O2-induced cell death, untransfected cells; details: for Protection against H2O2-induced cytotoxicity in non-transfected HL-1 cells: 750 μM H2O2, LDH assay
[2] = tested on: A3AR-transfected HL-1 cells; assay: LDH assay, protection from H2O2-induced cell death, hA3AR-transfected cells; type: cell-based, mouse; details: for Protection against H2O2-induced cytotoxicity in A3AR-transfected HL-1 cells: 750 μM H2O2; for IC50: HL-1, read-out: Protection from cell death induced by H2O2, transfected cells, IC50; for EC50: read-out: Protection of A3 AR-transfected cells against H2O2, EC50 (lactate dehydrogenase release)
[3] = target: T1, hA1AR (Homo sapiens, UniProt P30542); details: read-out: Binding, Ki, A1; [3H]CCPA; previously reported; cited from earlier work
T1 sequence (P30542 1-326): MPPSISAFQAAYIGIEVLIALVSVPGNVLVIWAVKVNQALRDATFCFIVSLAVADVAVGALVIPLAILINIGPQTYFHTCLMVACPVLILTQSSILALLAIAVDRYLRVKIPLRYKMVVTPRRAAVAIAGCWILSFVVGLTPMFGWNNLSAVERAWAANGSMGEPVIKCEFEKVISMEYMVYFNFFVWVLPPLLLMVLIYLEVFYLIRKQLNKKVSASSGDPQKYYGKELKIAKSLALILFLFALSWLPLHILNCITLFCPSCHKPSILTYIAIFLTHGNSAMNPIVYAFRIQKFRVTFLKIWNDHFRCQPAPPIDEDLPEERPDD

[4] = target: T2, hA3AR (Homo sapiens, UniProt P0DMS8); assay: cAMP assay, inhibition of forskolin-stimulated cAMP, CHO cells; type: cell-based
T2 sequence (P0DMS8 1-318): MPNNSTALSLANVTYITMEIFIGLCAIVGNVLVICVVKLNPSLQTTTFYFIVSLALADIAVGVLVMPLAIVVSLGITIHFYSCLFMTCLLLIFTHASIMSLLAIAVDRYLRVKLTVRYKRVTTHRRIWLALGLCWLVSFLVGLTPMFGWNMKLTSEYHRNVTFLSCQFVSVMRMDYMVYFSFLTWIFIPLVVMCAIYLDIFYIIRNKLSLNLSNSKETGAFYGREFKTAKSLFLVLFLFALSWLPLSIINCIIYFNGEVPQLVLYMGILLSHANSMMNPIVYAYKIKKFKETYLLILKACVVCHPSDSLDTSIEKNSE
Summary of the method: (§1)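 Stably transfected CHO cells (A1, A2A or A3AR) were seeded overnight at 37 °C, then given DMEM with 50 mM HEPES, 10 μM rolipram, 3 U/ml adenosine deaminase and rising test compound, for 30 min at 37 °C. For A1/A3, 10 μM forskolin was added for 15 min more; A2A plates were incubated 45 min. Cells were lysed in 0.1 M HCl; cAMP by immunoassay at 405 nm.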

[5] = target: T3, hA2AAR (Homo sapiens, UniProt P29274); assay: cAMP assay, stimulation of cAMP, CHO cells; type: cell-based
Summary of the method: as §1

[6] = target: T1, hA1AR; assay: cAMP assay, inhibition of forskolin-stimulated cAMP, CHO cells; type: cell-based
Summary of the method: as §1

[7] = target: T2, hA3AR; details: read-out: Binding, Ki, A3; [125I]AB-MECA; previously reported; cited from earlier work
[8] = target: T3, hA2AAR; details: read-out: Binding, Ki, A2A; [3H]CGS21680; previously reported; cited from earlier work
[9] = tested on: A3AR-transfected HL-1 cells; assay: Luminescent caspase 3/7 assay of H2O2-induced apoptosis; type: cell-based, mouse; details: dendrimer 10 μM 1 h before 400 μM H2O2, 3 h
Summary of the method: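 HL-1 cells transfected with hA3AR were seeded at 30,000 cells/well and incubated overnight at 37 °C, then switched to DMEM with Ca/Mg. Dendrimer (10 μM) was added 1 h before H2O2 (400 μM) and kept throughout, with 3 h at 37 °C. An equal volume of Caspase-Glo 3/7 reagent was added for 90 min at room temperature before reading luminescence. Three independent experiments in triplicate, mean ± SD.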

[10] = target: T1, hA1AR; assay: Radioligand membrane binding, [3H]CCPA, stably transfected CHO cells; details: read-out: Binding, Ki app, A1, dendrimer concentration, mean ± SEM, n = 3
[11] = target: T3, hA2AAR; assay: Radioligand membrane binding, [3H]CGS21680, stably transfected HEK cells; details: read-out: Binding, Ki app, A2A, dendrimer concentration, mean ± SEM, n = 3
[12] = target: T2, hA3AR; assay: Radioligand membrane binding, [125I]AB-MECA, stably transfected CHO cells

T3 sequence (P29274 whole entry): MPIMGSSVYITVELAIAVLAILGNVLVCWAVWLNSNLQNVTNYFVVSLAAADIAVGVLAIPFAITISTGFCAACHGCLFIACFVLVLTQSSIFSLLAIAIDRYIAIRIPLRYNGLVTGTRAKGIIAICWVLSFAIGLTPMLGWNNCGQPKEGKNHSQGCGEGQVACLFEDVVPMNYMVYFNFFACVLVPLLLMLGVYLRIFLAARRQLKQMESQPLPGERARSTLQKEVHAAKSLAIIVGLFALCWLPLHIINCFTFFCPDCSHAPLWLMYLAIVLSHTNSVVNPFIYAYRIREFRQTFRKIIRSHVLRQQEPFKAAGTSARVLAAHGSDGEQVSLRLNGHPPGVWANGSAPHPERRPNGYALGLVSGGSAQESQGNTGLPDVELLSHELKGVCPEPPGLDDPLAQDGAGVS

OC[C@H]1O[C@@H](n2cnc3c(NC4CCCC4)nc(Cl)nc32)[C@H](O)[C@@H]1O [CCPA, 2-Chloro-N^6-cyclopentyladenosine]
Protection against H2O2-induced cytotoxicity in non-transfected HL-1 cells [1]: did not protect

CCNC(=O)[C@H]1O[C@@H](n2cnc3c(N)nc(NCCc4ccc(CCC(=O)O)cc4)nc32)[C@H](O)[C@@H]1O [CGS21680, 2-[p-(2-carboxyethyl)phenylethyl-amino]-5′-N-ethylcarboxamidoadenosine]
Protection against H2O2-induced cytotoxicity in non-transfected HL-1 cells [1]: protected; also recorded: protective
IC50 ([1]; Mus musculus, HL-1, read-out: Protection from cell death induced by H2O2, untransfected cells, IC50): 7.1 ± 2.4 µM

CNC(=O)[C@H]1O[C@@H](n2cnc3c(NCc4cccc(I)c4)nc(Cl)nc32)[C@H](O)[C@@H]1O [Cl-IB-MECA, 2-chloro-N^6-(3-iodobenzyl)-5′-N-methylcarboxamidoadenosine]
Protection against H2O2-induced cytotoxicity in A3AR-transfected HL-1 cells ([2]; LDH assay): revealed protection
IC50 ([2]; Mus musculus): 7.9 ± 2.3 µM
Protection against H2O2-induced cytotoxicity in non-transfected HL-1 cells [1]: neither IB-MECA nor Cl-IB-MECA gave protection

CNC(=O)[C@H]1O[C@@H](n2cnc3c(NCc4cccc(I)c4)ncnc32)[C@H](O)[C@@H]1O [IB-MECA, N^6-(3-iodobenzyl)-5′-N-methylcarboxamidoadenosine]
Protection against H2O2-induced cytotoxicity in A3AR-transfected HL-1 cells ([2]; LDH assay): revealed protection
EC50 ([2]; Mus musculus, HL-1, 4 h): 3.8 µM
IC50 ([2]; Mus musculus): 3.8 ± 1.4 µM
Protection against H2O2-induced cytotoxicity in non-transfected HL-1 cells [1]: neither IB-MECA nor Cl-IB-MECA gave protection

CCOC(=O)C1=C(C)NC(c2ccccc2)=C(C(=O)OCc2ccccc2)C1C#Cc1ccccc1 (stereo not drawn) [MRS1191]
Effect of A3 antagonist on protection afforded by IB-MECA from H2O2-induced cell death ([2]; MRS1191 10 μM 1 h before IB-MECA 30 μM, 750 μM H2O2, 4 h, transfected HL-1 cells): prevented the protection

CCNC(=O)[C@H]1O[C@@H](n2cnc3c(N)ncnc32)[C@H](O)[C@@H]1O [NECA, 5′-N-ethylcarboxamidoadenosine]
EC50 ([2]; 750 μM H2O2, 4 h): 3.9 µM
Protection against H2O2-induced cytotoxicity in non-transfected HL-1 cells [1]: protected; also recorded: protective

N-(2-Aminoethyl)-ADAC [compound 4]
Ki [3]: 0.043 ± 0.005 µM
Agonist efficacy in cAMP assay, A3AR (inhibition) [4]: potent full agonist
Agonist efficacy in cAMP assay, A2AAR (stimulation) [5]: potent full agonist
Agonist efficacy in cAMP assay, A1AR (inhibition) [6]: potent full agonist
Ki [7]: 0.0095 ± 0.002 µM
Ki [8]: 0.3 ± 0.02 µM

PAMAMG5.5-1(AF488-ED) [compound 7]
Activity in assay of A3AR-mediated cAMP inhibition at 10 μM ([4]; 10 μM): inactive
Effect on H2O2-induced apoptosis (caspase 3/7 luminescence) [9]: did not significantly decrease; also recorded: not by 7

PAMAMG5.5-1(AF488-ED)-60(N-(2-aminoethyl)-ADAC) [compound 8]
Protection against H2O2-induced cytotoxicity in A3AR-transfected HL-1 cells ([2]; LDH assay): highly potent
IC50 value less than those of monomeric A3AR agonists IB-MECA and Cl-IB-MECA ([2]; A3AR-transfected HL-1 cells, LDH assay): 100- to 200 fold
Ki [10]: 0.14 ± 0.065 µM
Protection against H2O2-induced cytotoxicity in non-transfected HL-1 cells [1]: did not show cytoprotection
Ki [11]: 0.08 ± 0.017 µM
Selectivity in assay of adenylate cyclase inhibition / AR activation ([4]; versus A1 and A2AARs): nonselective; also recorded: nonselectively
Ki ([12]; read-out: Binding, Ki app, A3, [125I]AB-MECA, dendrimer concentration, mean ± SEM, n = 3): 0.015 ± 0.004 µM
Selectivity for the A3AR in binding ([12]; versus A1 and A2AARs): only slightly selective
Effect on H2O2-induced apoptosis (caspase 3/7 luminescence) [9]: significantly decreased; also recorded: significant protection
